Source: article PMC11492202 (RSC Advances, 2024)

Key:
α-amylase = assay: In vitro α-amylase inhibition assay; type: biochemical; conditions: read-out: α-Amylase inhibition IC50 ± SEM; starch substrate, pH 6.9
Escherichia coli = assay: Antibacterial disc diffusion assay; type: cell-based; conditions: 37 °C, 24 hours
Procedure, shortened: (§1)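 Organisms grown overnight in nutrient broth, adjusted to 0.5 McFarland turbidity and spread evenly on Mueller-Hinton agar with sterile cotton brushes. Sterile 4 mm paper discs were impregnated with test compound and placed on the inoculated plates. Rifampin served as the positive control and DMSO as the negative control. Plates were incubated at 37 °C for 24 h, and inhibition zones were measured in mm.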

Bacillus subtilis = assay: Antibacterial disc diffusion assay; type: cell-based; conditions: 37 °C, 24 hours
Procedure, shortened: as §1

Proteinase K = Proteinase K (Parengyodontium album, UniProt P06873); assay: In vitro proteinase K inhibition assay; type: biochemical, Tritirachium album Limber
Proteinase K, sequence (P06873 106-384): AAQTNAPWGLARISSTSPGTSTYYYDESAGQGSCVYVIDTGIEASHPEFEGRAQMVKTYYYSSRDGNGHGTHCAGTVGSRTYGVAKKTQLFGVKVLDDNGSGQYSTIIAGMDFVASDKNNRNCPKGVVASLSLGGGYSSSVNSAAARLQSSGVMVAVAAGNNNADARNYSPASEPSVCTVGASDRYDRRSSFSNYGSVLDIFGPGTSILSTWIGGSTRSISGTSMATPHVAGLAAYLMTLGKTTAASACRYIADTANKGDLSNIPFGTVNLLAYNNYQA

With `Cc1ccc(-c2cc(-c3ccc(F)cc3)nc(NC(=S)NC(=O)c3ccccc3)n2)cc1` [6d, N-((4-(4-Fluorophenyl)-6-(p-tolyl)pyrimidin-2-yl)carbamothioyl)benzamide] the IC50 (α-amylase) was 1550 ± 23 nM, the “Antibacterial zone of inhibition” value (Escherichia coli) was 8 mm and the “Antibacterial zone of inhibition” value (Bacillus subtilis) was 9 mm.

With `CO[C@H]1/C=C/O[C@@]2(C)Oc3c(C)c(O)c4c(O)c(c(/C=N/N5CCN(C)CC5)c(O)c4c3C2=O)NC(=O)/C(C)=C\C=C\[C@H](C)[C@H](O)[C@@H](C)[C@@H](O)[C@@H](C)[C@H](OC(C)=O)[C@@H]1C` [Rifampin, reference compound] the “Antibacterial zone of inhibition” value (Escherichia coli) was 17 mm and the “Antibacterial zone of inhibition” value (Bacillus subtilis) was 26 mm.

With `O=C(NC(=S)Nc1nc(-c2ccccc2)cc(-c2ccc(Cl)cc2)n1)C1CCCCC1` [6i, N-((4-(4-Chlorophenyl)-6-phenylpyrimidin-2-yl)carbamothioyl) cyclohexane carboxamide] the IC50 (α-amylase) was 1520 ± 34 nM, the “Antibacterial zone of inhibition” value (Escherichia coli) was 7 mm and the “Antibacterial zone of inhibition” value (Bacillus subtilis) was 11 mm.

In the case of `COc1ccc(C(=O)NC(=S)Nc2nc(-c3ccccc3)cc(-c3ccc(Cl)cc3)n2)cc1OC` [6b, N-((4-(4-Chlorophenyl)-6-phenylpyrimidin-2-yl)carbamothioyl)-3,4-dimethoxybenzamide], the IC50 (α-amylase) is reported as 1612 ± 4 nM, the IC50 (Proteinase K) is reported as 1810 ± 86 nM and the “Antibacterial zone of inhibition” value (Escherichia coli) is reported as 6 mm. For the same compound, the “Antibacterial zone of inhibition” value (Bacillus subtilis) was 9 mm.

In the case of `O=C(NC(=S)Nc1nc(-c2ccccc2)cc(-c2ccc(F)cc2)n1)c1ccccc1` [6e, N-((4-(4-Fluorophenyl)-6-phenylpyrimidin-2-yl)carbamothioyl)benzamide], the IC50 (α-amylase) is reported as 1662 ± 10 nM, the “Antibacterial zone of inhibition” value (Escherichia coli) is reported as 6 mm and the “Antibacterial zone of inhibition” value (Bacillus subtilis) is reported as 7 mm.

In the case of `O=C(NC(=S)Nc1nc(-c2ccccc2)cc(-c2ccc(Cl)cc2)n1)c1cccc2ccccc12` [6h, N-((4-(4-Chlorophenyl)-6-phenylpyrimidin-2-yl)carbamothioyl)-1-naphthamide], the IC50 (α-amylase) is reported as 1601 ± 8 nM, the “Antibacterial zone of inhibition” value (Escherichia coli) is reported as 6 mm and the “Antibacterial zone of inhibition” value (Bacillus subtilis) is reported as 8 mm.

With `Cc1ccc(-c2cc(-c3ccccc3)nc(NC(=S)NC(=O)c3ccccc3)n2)cc1` [6c, N-((4-Phenyl-6-(p-tolyl)pyrimidin-2-yl)carbamothioyl)benzamide] the IC50 (α-amylase) was 1550 ± 24 nM, the IC50 (Proteinase K) was 1830 ± 62 nM and the “Antibacterial zone of inhibition” value (Escherichia coli) was 7 mm. For the same compound, the “Antibacterial zone of inhibition” value (Bacillus subtilis) was 8 mm.

With `O=C(NC(=S)Nc1nc(-c2ccccc2)cc(-c2ccc(Br)cc2)n1)c1ccccc1` [6a, N-((4-(4-Bromophenyl)-6-phenylpyrimidin-2-yl)carbamothioyl) benzamide] the IC50 (α-amylase) was 1676 ± 14 nM, the “Antibacterial zone of inhibition” value (Escherichia coli) was 7 mm and the “Antibacterial zone of inhibition” value (Bacillus subtilis) was 8 mm.

`Cc1ccc(C(=O)NC(=S)Nc2nc(-c3ccccc3)cc(-c3ccc(Cl)cc3)n2)cc1` [6j, N-((4-(4-Chlorophenyl)-6-phenylpyrimidin-2-yl)carbamothioyl)-4-methylbenzamide] was tested, and the IC50 (α-amylase) was 1480 ± 51 nM, the “Antibacterial zone of inhibition” value (Escherichia coli) was 6 mm and the “Antibacterial zone of inhibition” value (Bacillus subtilis) was 7 mm.

For `Cc1ccccc1C(=O)NC(=S)Nc1nc(-c2ccccc2)cc(-c2ccc(Cl)cc2)n1` [6f, N-((4-(4-Chlorophenyl)-6-phenylpyrimidin-2-yl)carbamothioyl)-2 methylbenzamide], the IC50 (α-amylase) was 1664 ± 10 nM, the IC50 (Proteinase K) was 1790 ± 80 nM and the “Antibacterial zone of inhibition” value (Escherichia coli) was 7 mm. For the same compound, the “Antibacterial zone of inhibition” value (Bacillus subtilis) was 6 mm.
